Experimental data: paper PMC6761749 (ACS Omega, 2019)

Columns and labels:
human TLR7 = molecular target: T1, human TLR7 (Homo sapiens, UniProt Q9NYK1); assay: HEK293-hTLR7 NFκB SEAP reporter assay; format: cell-based; settings: comparator 1b
T1 sequence (Q9NYK1 27-1049): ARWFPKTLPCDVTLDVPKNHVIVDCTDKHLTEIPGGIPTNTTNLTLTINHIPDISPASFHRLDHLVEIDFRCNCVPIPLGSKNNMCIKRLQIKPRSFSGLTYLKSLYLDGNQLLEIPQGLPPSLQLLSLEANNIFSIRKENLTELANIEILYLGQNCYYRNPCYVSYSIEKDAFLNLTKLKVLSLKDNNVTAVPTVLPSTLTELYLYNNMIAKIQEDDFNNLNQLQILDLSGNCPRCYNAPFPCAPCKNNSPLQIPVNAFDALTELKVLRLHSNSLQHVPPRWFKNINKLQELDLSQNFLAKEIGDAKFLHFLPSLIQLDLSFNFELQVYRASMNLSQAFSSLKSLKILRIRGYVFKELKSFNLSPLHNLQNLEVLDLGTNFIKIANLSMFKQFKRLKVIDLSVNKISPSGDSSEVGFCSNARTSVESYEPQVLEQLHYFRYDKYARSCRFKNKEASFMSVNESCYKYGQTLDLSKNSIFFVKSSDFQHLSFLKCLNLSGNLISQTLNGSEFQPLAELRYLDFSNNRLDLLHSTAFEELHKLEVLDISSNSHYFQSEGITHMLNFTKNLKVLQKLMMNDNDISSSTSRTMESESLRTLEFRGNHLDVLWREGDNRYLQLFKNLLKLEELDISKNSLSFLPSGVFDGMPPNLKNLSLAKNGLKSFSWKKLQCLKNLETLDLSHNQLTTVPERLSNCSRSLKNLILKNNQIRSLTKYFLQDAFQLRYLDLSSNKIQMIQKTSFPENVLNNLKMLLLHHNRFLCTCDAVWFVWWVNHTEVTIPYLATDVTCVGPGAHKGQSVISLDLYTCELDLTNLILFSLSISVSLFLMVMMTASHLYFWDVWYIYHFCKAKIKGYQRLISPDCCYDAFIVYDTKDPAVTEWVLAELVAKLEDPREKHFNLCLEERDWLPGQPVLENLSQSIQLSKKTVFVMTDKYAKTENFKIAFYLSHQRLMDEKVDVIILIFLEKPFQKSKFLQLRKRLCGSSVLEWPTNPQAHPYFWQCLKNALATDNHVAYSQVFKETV

human PBMCs = assay: TNFα induction from human PBMCs; format: cell-based; settings: hPBMCs, in the dose range evaluated
How it was run: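 Donor PBMCs from healthy human whole blood were isolated on a Ficoll-Hypaque 1.077 gradient and plated at 0.5 × 10^6 cells/well in RPMI-1640 with pen/strep/glutamine and 10% heat-inactivated FBS. Test compounds (stocks 3–5 mg/mL in 2% glycerol–10% DMSO/water) were added at increasing concentrations for 24 h. Supernatant TNFα and IFNα were measured by ELISA. MEC is the lowest tested dose inducing cytokine. Values come from one of three donors.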

| SMILES | fold less active (hTLR7) than 1b (human TLR7) [fold] | TNFα induction (human PBMCs) |
| --- | --- | --- |
| CCCCOc1nc(N)c2[nH]c(=O)n(CCN3CCNCC3)c2n1.Cl [Compound 7a, 6-Amino-2-butoxy-9-(4-piperazinyl)ethyl-7,9-dihydro-8H-purin-8-one Hydrochloride] | 12 | – |
| CCCCOc1nc(N)c2[nH]c(=O)n(C3CNC3)c2n1.Cl [Compound 3a, 6-Amino-2-butoxy-9-(3-azetidinyl)-7,9-dihydro-8H-purin-8-one Hydrochloride] | – | did not induce measurable TNFα |
